ChEMBL document CHEMBL2146419, “Effects of polyphenol compounds on influenza A virus replication and definition of their mechanism of action” (Bioorg Med Chem, 2012)
Active and inactive are the calls of the source. No cut-off for these calls is given here.

Tests used:
[1] = test system: MDCK; experiment: Cytotoxicity against dog MDCK cells assessed as loss of cell viability incubated for 24 hrs followed by compound wash out measured after 24 hrs by trypan blue exclusion assay; type: cell-based, Canis lupus familiaris
Method in brief: (§1)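 Confluent MDCK monolayers plated at 2×10^5/ml were treated after 24 h with compound at 5–40 μg/ml and incubated a further 24 h. Assessed by microscopic examination of morphology, Trypan blue exclusion for viability, and cell counts for multiplication rate.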

[2] = test system: MDCK; experiment: Cytotoxicity against dog MDCK cells assessed as morphological alterations incubated for 24 hrs followed by compound wash out measured after 24 hrs by microscopic analysis; type: cell-based, Canis lupus familiaris; method in brief: as §1
[3] = test system: MDCK; experiment: Cytotoxicity against dog MDCK cells assessed as modification of cell multiplication rate incubated for 24 hrs followed by compound wash out measured after 24 hrs by cell counting analysis; type: cell-based, Canis lupus familiaris; method in brief: as §1
[4] = test system: Influenza A virus; experiment: Antiviral activity against Influenza virus A/Puerto Rico/8/34 H1N1 infected in dog MDCK cells incubated at 1 hr post-infection measured after 24 hrs by hemagglutininating unit assay; type: functional, organism-based; settings: A/Puerto Rico/8/1934(H1N1)
Method in brief: (§2)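 MDCK cells infected with PR8; 1 h after adsorption they were washed, and compound (5–20 μg/ml) or DMSO was added and kept on throughout. Virus released into the supernatant was titrated by HAU assay 24 h p.i. Yield is a percentage of control infected cells given 0.02% DMSO. Means of four experiments, each in duplicate.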

[5] = test system: Influenza A virus; experiment: Antiviral activity against Influenza virus A/Puerto Rico/8/34 H1N1 infected in dog MDCK cells assessed as inhibition of viral replication at 20 ug/mL incubated at 1 hr post-infection measured after 24 hrs by hemagglutininating unit assay relative to control; type: functional; settings: A/Puerto Rico/8/1934(H1N1); method in brief: as §2
[6] = test system: Influenza A virus; experiment: Antiviral activity against Influenza virus A/Puerto Rico/8/34 H1N1 infected in dog MDCK cells incubated for 1 hr prior to infection by hemagglutininating unit assay; type: functional, organism-based; settings: A/Puerto Rico/8/1934(H1N1)
Method in brief: (§3)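 Timing variants, each read by HAU of virus yield from MDCK cells: PR8 stock preincubated 1 h with compound before infection; compound present only during the 1 h adsorption; or cells pretreated overnight with washout just before viral challenge.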

[7] = test system: Influenza A virus; experiment: Antiviral activity against Influenza virus A/Puerto Rico/8/34 H1N1 infected in dog MDCK cells incubated for 1 hr post-infection followed by compound washout by hemagglutininating unit assay; type: functional, organism-based; settings: A/Puerto Rico/8/1934(H1N1)
[8] = test system: Influenza A virus; experiment: Antiviral activity against Influenza virus A/Puerto Rico/8/34 H1N1 infected in dog MDCK cells incubated overnight prior to infection followed by compound washout by hemagglutininating unit assay; type: functional, organism-based; settings: A/Puerto Rico/8/1934(H1N1); method in brief: as §3
[9] = test system: Influenza A virus; experiment: Antiviral activity against Influenza virus A/Puerto Rico/8/34 H1N1 infected in dog MDCK cells incubated at 2 hrs post-infection measured after 24 hrs by hemagglutininating unit assay relative to control; type: functional, A/Puerto Rico/8/1934(H1N1)
Method in brief: (§4)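 Treatment of PR8-infected MDCK cells started at 2, 4, 6 or 8 h p.i. and compound stayed in the medium through 24 h p.i. Virus yield in the supernatant was read by HAU at 24 h p.i. as a percentage of DMSO-treated control infected cells. Means of two experiments, each in duplicate.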

[10] = test system: Influenza A virus; experiment: Antiviral activity against Influenza virus A/Puerto Rico/8/34 H1N1 infected in dog MDCK cells incubated at 4 hrs post-infection measured after 24 hrs by hemagglutininating unit assay relative to control; type: functional, A/Puerto Rico/8/1934(H1N1); method in brief: as §4
[11] = test system: Influenza A virus; experiment: Antiviral activity against Influenza virus A/Puerto Rico/8/34 H1N1 infected in dog MDCK cells incubated at 6 hrs post-infection measured after 24 hrs by hemagglutininating unit assay relative to control; type: functional, organism-based; settings: A/Puerto Rico/8/1934(H1N1); method in brief: as §4
[12] = test system: Influenza A virus; experiment: Antiviral activity against Influenza virus A/Puerto Rico/8/34 H1N1 infected in dog MDCK cells incubated at 8 hrs post-infection measured after 24 hrs by hemagglutininating unit assay relative to control; type: functional, organism-based; settings: A/Puerto Rico/8/1934(H1N1); method in brief: as §4
[13] = test system: MDCK; experiment: Inhibition of PKC/p38MAPK-mediated nuclear-cytoplasmic viral nucleoprotein export in dog MDCK cells infected with Influenza virus A/Puerto Rico/8/34 H1N1 assessed as decrease in nucleoprotein level in cytoplasm measured at 8 hrs post-infection by Western blot analysis; type: cell-based; settings: Canis lupus familiaris
Method in brief: (§5)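 Cytosolic and nuclear extracts from treated and untreated infected MDCK cells were run on SDS-PAGE and immunoblotted with anti-NP antibodies. Blots were stripped and reprobed for α-tubulin (cytosol) or lamin A/C (nucleus). Densitometry is given as the NP/tubulin or NP/lamin ratio; one representative experiment of three.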

[14] = test system: MDCK; experiment: Inhibition of PKC/p38MAPK-mediated nuclear-cytoplasmic viral nucleoprotein export in dog MDCK cells infected with Influenza virus A/Puerto Rico/8/34 H1N1 assessed as increase in nucleoprotein level in nucleus measured at 8 hrs post-infection by Western blot analysis; type: cell-based; settings: Canis lupus familiaris; method in brief: as §5
[15] = molecular target: T1, Protein kinase C (PKC) (Homo sapiens) (UniProt O94806+P41743+P17252+P05129+Q05655+P05771+Q05513+Q02156+P24723+Q15139+Q04759); experiment: Inhibition of PKC-mediated PKD phosphorylation in human NCI-H292 cells infected with Influenza virus A/Puerto Rico/8/34 H1N1 measured at 6 hrs post-infection by immunoblotting analysis; type: cell-based
Method in brief: (§6)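 NCI-H292 cells, mock- or PR8-infected at 1 M.O.I., were treated and lysed 6 h p.i. Lysates were run on 10% SDS–PAGE and blotted with rabbit anti-phospho-PKD, -ERK1/2, -p38MAPK or -JNK antibodies. Membranes were then stripped and reprobed for the corresponding total proteins.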

[16] = molecular target: T1, Protein kinase C (PKC) (Homo sapiens); experiment: Inhibition of PKC-mediated p38MAPK phosphorylation in human NCI-H292 cells infected with Influenza virus A/Puerto Rico/8/34 H1N1 measured at 6 hrs post-infection by immunoblotting analysis; type: cell-based; method in brief: as §6
[17] = molecular target: T1, Protein kinase C (PKC) (Homo sapiens); experiment: Inhibition of PKC-mediated JNK phosphorylation in human NCI-H292 cells infected with Influenza virus A/Puerto Rico/8/34 H1N1 measured at 6 hrs post-infection by immunoblotting analysis; type: cell-based; method in brief: as §6
[18] = molecular target: T1, Protein kinase C (PKC) (Homo sapiens); experiment: Inhibition of PKC-mediated ERK1 phosphorylation in human NCI-H292 cells infected with Influenza virus A/Puerto Rico/8/34 H1N1 measured at 6 hrs post-infection by immunoblotting analysis; type: cell-based; method in brief: as §6
[19] = molecular target: T1, Protein kinase C (PKC) (Homo sapiens); experiment: Inhibition of PKC-mediated ERK2 phosphorylation in human NCI-H292 cells infected with Influenza virus A/Puerto Rico/8/34 H1N1 measured at 6 hrs post-infection by immunoblotting analysis; type: cell-based; method in brief: as §6
[20] = test system: MDCK; experiment: Restoration of GSH level in dog MDCK cells infected with Influenza virus A/Puerto Rico/8/34 H1N1 measured at 24 hrs post-infection by DTNB-based colometric assay; type: functional, cell-based; settings: Canis lupus familiaris
Method in brief: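 MDCK cells, infected or mock-infected and treated, were assayed for intracellular GSH and GSSG with a glutathione assay kit at 24 h p.i. Results are in nmol per mg protein, as the mean of two experiments each in duplicate, compared against mock-infected cells.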

[21] = test system: Influenza A virus; experiment: Downregulation of HA protein expression in Influenza virus A/Puerto Rico/8/34 H1N1 infected in dog MDCK cells measured at 24 hrs post-infection; type: functional, organism-based; settings: A/Puerto Rico/8/1934(H1N1)
Method in brief: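 PR8-infected MDCK cells, untreated or treated, were lysed at 24 h. Homogenates were run on 12% gels under reducing conditions, blotted to nitrocellulose and probed with goat polyclonal anti-influenza antibodies. Densitometry was expressed as the ratio of each viral protein to actin, relative to untreated infected cells.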

[22] = test system: MDCK; experiment: Restoration of GSH level in dog MDCK cells infected with Influenza virus A/Puerto Rico/8/34 H1N1 assessed as impairment of viral protein localization on plasma membrane measured at 24 hrs post-infection by immunofluorescence assay; type: functional, cell-based; settings: Canis lupus familiaris
[23] = test system: MDCK; experiment: Restoration of GSH level in dog MDCK cells infected with Influenza virus A/Puerto Rico/8/34 H1N1 assessed as viral protein localization on peri-nuclear zone measured at 24 hrs post-infection by immunofluorescence assay; type: functional, cell-based; settings: Canis lupus familiaris

O=C(/C=C/c1ccc(O)cc1)c1ccc(O)cc1O [ISOLIQUIRITIGENIN]
Activity [1]: Non-toxic | Activity [2]: Non-toxic | Activity [3]: Non-toxic | Activity [4]: Dose-dependent effect | inhibition [5]: Active | Activity [6]: inactive | Activity [7]: inactive | Activity [8]: inactive | Activity [9]: 79% | Activity [10]: 79% | Activity [11]: Active | Activity [12]: inactive | inhibition [13]: Active | inhibition [14]: Active | inhibition [15]: Active | inhibition [16]: Active | inhibition [17]: Active | inhibition [18]: inactive | inhibition [19]: inactive | Activity [20]: Active | Activity [21]: Active | Activity [22]: Active | Activity [23]: Active

O=C1/C(=C/c2ccc(O)c(O)c2)COC/C1=C\c1ccc(O)c(O)c1
Activity [1]: Non-toxic | Activity [2]: Non-toxic | Activity [3]: Non-toxic | Activity [4]: Dose-dependent effect | inhibition at 20 µg/mL [5]: 75% | Activity [6]: inactive | Activity [7]: inactive | Activity [8]: inactive | Activity [9]: 79% | Activity [10]: 79% | Activity [11]: Active | Activity [12]: inactive | inhibition [13]: Active | inhibition [14]: Active | inhibition [15]: Active | inhibition [16]: Active | inhibition [17]: Active | inhibition [18]: inactive | inhibition [19]: inactive | Activity [20]: Active | Activity [21]: Active | Activity [22]: Active | Activity [23]: Active
